Data on two compounds can be found in ChEMBL document CHEMBL6083224, “A novel aurone RNA CAG binder inhibits the huntingtin RNA-protein interaction” (RSC Med Chem, 2024).

Active and inactive are the calls of the source. The rule behind the calls is not given here.

Holding throughout (format): nucleic-acid assay
One assay concerns TAR RNA. The assay can be described thus: Binding affinity to HIV-1 TAR (5-GGCAGAUCUGAGCCUGGGAGCUCUCUGCC-3) RNA assessed as change in fluorescence intensity. The conditions noted are these: Human immunodeficiency virus 1.
In assay [1] the test system is Rev responsive element (RRE) RNA. The assay can be described thus: Binding affinity to HIV-1 RRE-IIB (5-GGUCUGGGCGCAGCGCAAGCUGACGGUACAGGCC-3) RNA assessed as change in fluorescence intensity. To be noted: Human immunodeficiency virus 1.
Assay [2] concerns CAG repeat expansion. The assay is described as follows: Binding affinity to HTT exon 1 (CAG)51 repeat RNA (unknown origin) assessed as reduction in human MID1 binding to HTT exon 1 (CAG)51 repeat RNA at 100 uM by Western blot analysis. In a few lines: (§1)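 Biotinylated RNA was folded in 10 mM Tris pH 7, 100 mM KCl, 10 mM MgCl₂ (72 °C for 10 min, then cooled to room temperature). 80 pmol of RNA was loaded onto streptavidin-agarose beads in buffer D for 30 min at room temperature. HEK293T protein extract was bound overnight at 4 °C. After washes, bound proteins were eluted at 95 °C for 10 min, and MID1 was detected by anti-MID1 western blot.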
In general terms: Immunoblotting shows a protein as a band on a membrane.

In assay [3] the test system is CAG repeat expansion. The assay can be described thus: Binding affinity to CAG (5-GCAGCAGCUUCGGCAGCAGC-3) repeat RNA (unknown origin) by spectrophotometric analysis. In a few lines: (§2)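 The compound was titrated with RNA, and electronic absorption spectra were recorded on a two-beam UV-vis spectrophotometer. Binding constants were calculated from the spectrophotometric titration data.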

The subject of the next assay is r(CUG) repeat expansion. The assay can be described thus: Binding affinity to CUG (5-GGUCGCUGCUGCACGAAAGUGCUGCUGCGACC-3) RNA (unknown origin) assessed as change in fluorescence intensity.
Assay [4] relates to CAG repeat expansion. The assay can be described thus: Binding affinity to CAG (5-GCAGCAGCUUCGGCAGCAGC-3) repeat RNA (unknown origin) assessed as binding constant. In a few lines:
as §2

Assay [5] has as its system CAG repeat expansion. The assay can be described thus: Binding affinity to CAG (5-GCAGCAGCUUCGGCAGCAGC-3) repeat RNA (unknown origin) assessed as hypochromic red shift by spectrophotometric analysis. A digest of the protocol: as §2
Assay [6] deals with CAG repeat expansion. The assay is described as follows: Binding affinity to HTT exon 1 (CAG)51 repeat RNA (unknown origin) assessed as reduction in human MID1 binding to HTT exon 1 (CAG)51 repeat RNA by Western blot analysis. The conditions noted are these: dose 1-100 µM. A digest of the protocol: as §1

On to `O=C1/C(=C/c2c3ccccc3cc3ccccc23)Oc2ccccc21`, for which the outcome (in the assay with TAR RNA; in assay [1]) was Active. The outcome in the assay on CAG repeat expansion [2], in the assay with CAG repeat expansion [3] and with r(CUG) repeat expansion was inactive.
In the case of `CN(C)CCOc1ccc(/C=C2\Oc3cc(OCCN(C)C)ccc3C2=O)cc1`, the K in the assay with CAG repeat expansion [4] is 1.4 10^5/M. The Activity entry was “No effect” with TAR RNA, “Dose-dependent-effect” in the assay with CAG repeat expansion [6], “No effect” in assay [1] and “No effect” in the assay with r(CUG) repeat expansion. Besides, the outcome in the assay with CAG repeat expansion [5] and in the assay on CAG repeat expansion [2] was Active.
